From ChEMBL document CHEMBL5724801, “EUbOPEN Chemogenomics Library - Multiplex” (2024)
“And” between values parts separate entries of the source, which are not always exact repeats. Identical values can stand only once.

System: U2OS
Assay: Multiplex assay against U2OS
Format: toxicity, cell-based
Conditions: human
Summary of the method: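 Per cents of healthy-nucleus cells form the tubulin, mitochondrial-mass and membrane-permeability phenotype values. Live cells were stained at seeding with Hoechst33342, BioTracker Green Microtubule Cytoskeleton Dye, MitoTracker Red and Annexin V Alexa Fluor 680. After compound addition they were imaged on a CQ1 microscope at 37°C and 5% CO2, and CellPathfinder machine-learning gating split them into Hoechst high-intensity objects or normal cells, normal cells into healthy, pyknosed or fragmented nuclei, and pyknosed cells into mitotic or apoptotic.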

[1] = 12 h, 1 µM, compound concentration 1 uM
[2] = 12 h, 10 µM, compound concentration 10 uM
[3] = 24 h, 1 µM, compound concentration 1 uM
[4] = 24 h, 10 µM, compound concentration 10 uM
[5] = 48 h, 1 µM, compound concentration 1 uM
[6] = 48 h, 10 µM, compound concentration 10 uM

O=C(NCCNCC(O)COc1ccc(O)cc1)N1CCOCC1.O=C(NCCNCC(O)COc1ccc(O)cc1)N1CCOCC1.O=C(O)/C=C/C(=O)O (stereo unspecified) [XAMOTEROL FUMARATE]
Population Apoptotic (%) [1]: 71% and 83%
Population Fragmented Nuclei (%) [1]: 27% and 19%
Population Healthy Nuclei (%) [1]: 66% and 68%
Population Hoechst High Intensity Objects (%) [1]: 2% and 3%
Population Membrane Permeable-Phenotype (%) [1]: 6% and 13%
Population Mitochondria Different-Phenotype (%) [1]: 1%
Population Mitotic Cells (%) [1]: 28% and 16%
Population Normal (%) [1]: 97% and 96%
Population Pyknosed Nuclei (%) [1]: 5% and 11%
Population Tubulin-Different-Phenotype (%) [1]: 2% and 5%
Total Cell Count [1]: 265 and 110
Population Apoptotic (%) [2]: 92% and 100%
Population Fragmented Nuclei (%) [2]: 28% and 15%
Population Healthy Nuclei (%) [2]: 60% and 73%
Population Hoechst High Intensity Objects (%) [2]: 0% and 4%
Population Membrane Permeable-Phenotype (%) [2]: 6% and 4%
Population Mitochondria Different-Phenotype (%) [2]: 2% and 3%
Population Mitotic Cells (%) [2]: 7% and 0%
Population Normal (%) [2]: 99% and 95%
Population Pyknosed Nuclei (%) [2]: 11%
Population Tubulin-Different-Phenotype (%) [2]: 4% and 7%
Total Cell Count [2]: 239 and 118
Population Apoptotic (%) [3]: 85% and 80%
Population Fragmented Nuclei (%) [3]: 24% and 18%
Population Healthy Nuclei (%) [3]: 68% and 69%
Population Hoechst High Intensity Objects (%) [3]: 0% and 1%
Population Membrane Permeable-Phenotype (%) [3]: 5% and 10%
Population Mitochondria Different-Phenotype (%) [3]: 0% and 4%
Population Mitotic Cells (%) [3]: 15% and 20%
Population Normal (%) [3]: 99% and 98%
Population Pyknosed Nuclei (%) [3]: 6% and 11%
Population Tubulin-Different-Phenotype (%) [3]: 1% and 5%
Total Cell Count [3]: 312 and 129
Population Apoptotic (%) [4]: 89% and 78%
Population Fragmented Nuclei (%) [4]: 22% and 16%
Population Healthy Nuclei (%) [4]: 66% and 70%
Population Hoechst High Intensity Objects (%) [4]: 1%
Population Membrane Permeable-Phenotype (%) [4]: 6%
Population Mitochondria Different-Phenotype (%) [4]: 2%
Population Mitotic Cells (%) [4]: 10% and 21%
Population Normal (%) [4]: 98%
Population Pyknosed Nuclei (%) [4]: 10% and 12%
Population Tubulin-Different-Phenotype (%) [4]: 2% and 6%
Total Cell Count [4]: 270 and 152
Population Apoptotic (%) [5]: 90% and 91%
Population Fragmented Nuclei (%) [5]: 18% and 23%
Population Healthy Nuclei (%) [5]: 75% and 62%
Population Hoechst High Intensity Objects (%) [5]: 1% and 2%
Population Membrane Permeable-Phenotype (%) [5]: 4% and 6%
Population Mitochondria Different-Phenotype (%) [5]: 2% and 3%
Population Mitotic Cells (%) [5]: 9% and 8%
Population Normal (%) [5]: 98% and 97%
Population Pyknosed Nuclei (%) [5]: 6% and 13%
Population Tubulin-Different-Phenotype (%) [5]: 2% and 4%
Total Cell Count [5]: 472 and 171
Population Apoptotic (%) [6]: 89% and 94%
Population Fragmented Nuclei (%) [6]: 18% and 17%
Population Healthy Nuclei (%) [6]: 68% and 73%
Population Hoechst High Intensity Objects (%) [6]: 1% and 2%
Population Membrane Permeable-Phenotype (%) [6]: 2% and 4%
Population Mitochondria Different-Phenotype (%) [6]: 1% and 4%
Population Mitotic Cells (%) [6]: 10% and 5%
Population Normal (%) [6]: 98% and 97%
Population Pyknosed Nuclei (%) [6]: 12% and 9%
Population Tubulin-Different-Phenotype (%) [6]: 2% and 6%
Total Cell Count [6]: 392 and 206
